Measured values: PMC9486889 (Japanese Journal of Clinical Oncology, 2022)

Assay: Phase I dose-escalation: DLT/MTD and treatment-emergent adverse events
Type: in vivo, Japanese patients
Outline: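 Open-label, non-randomized 3+3 dose escalation, starting at 30 mg oral BIW with planned escalation to 50 mg, in continuous 4-week cycles. The DLT window was 28 days from first dose. DLTs were grade 4 hematologic toxicity, grade ≥3 febrile neutropenia, grade 3 thrombocytopenia with significant bleeding, other grade ≥3 non-hematologic toxicity, or troponin rising on 3 consecutive days. AEs were coded by MedDRA 19.1 and graded by CTCAE 4.03.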

## Nc1cc(F)ccc1NC(=O)c1ccc(CNC(=O)/C=C/c2cccnc2)cc1 [HBI-8000, tucidinostat]
30 mg BIW (N = 7)
  Grade 3: Number of patients with at least one TEAE: 5 (71.4) n (%)
  Grade 3 TEAE: Abdominal pain: 0 (0) n (%)
  Grade 3 TEAE: Alanine aminotransferase increased: 0 (0) n (%)
  Grade 3 TEAE: Anaemia: 1 (14.3) n (%)
  Grade 3 TEAE: Blood creatine phosphokinase increased: 1 (14.3) n (%)
  Grade 3 TEAE: Enterocolitis: 0 (0) n (%)
  Grade 3 TEAE: Erythema multiforme: 0 (0) n (%)
  Grade 3 TEAE: Erythema nodosum: 0 (0) n (%)
  Grade 3 TEAE: Hyperglycaemia: 0 (0) n (%)
  Grade 3 TEAE: Hypertriglyceridaemia: 0 (0) n (%)
  Grade 3 TEAE: Lymphocyte count decreased: 1 (14.3) n (%)
  Grade 3 TEAE: Neutropenia: 1 (14.3) n (%)
  Grade 3 TEAE: Parkinsonism: 1 (14.3) n (%)
  Grade 3 TEAE: Pyrexia: 0 (0) n (%)
  Grade 3 TEAE: Rash generalized: 1 (14.3) n (%)
  Grade 3 TEAE: Thrombocytopenia: 0 (0) n (%)
  Grade 4: Number of patients with at least one TEAE: 0 (0) n (%)
  Grade 4 TEAE: Abdominal pain: 0 (0) n (%)
  Grade 4 TEAE: Alanine aminotransferase increased: 0 (0) n (%)
  Grade 4 TEAE: Anaemia: 0 (0) n (%)
  Grade 4 TEAE: Blood creatine phosphokinase increased: 0 (0) n (%)
  Grade 4 TEAE: Enterocolitis: 0 (0) n (%)
  Grade 4 TEAE: Erythema multiforme: 0 (0) n (%)
  Grade 4 TEAE: Erythema nodosum: 0 (0) n (%)
  Grade 4 TEAE: Hyperglycaemia: 0 (0) n (%)
  Grade 4 TEAE: Hypertriglyceridaemia: 0 (0) n (%)
  Grade 4 TEAE: Lymphocyte count decreased: 0 (0) n (%)
  Grade 4 TEAE: Neutropenia: 0 (0) n (%)
  Grade 4 TEAE: Neutrophil count decreased: 0 (0) n (%)
  Grade 4 TEAE: Parkinsonism: 0 (0) n (%)
  Grade 4 TEAE: Pyrexia: 0 (0) n (%)
  Grade 4 TEAE: Rash generalized: 0 (0) n (%)
  Grade 4 TEAE: Thrombocytopenia: 0 (0) n (%)
  Grade 4 TEAE: White blood cell count decreased: 0 (0) n (%)
  Number of patients with at least one related TEAE: 6 (85.7) n (%)
  TEAE: Abdominal pain: 1 (14.3) n (%)
  TEAE: Anaemia: 5 (71.4) n (%)
  TEAE: Back pain: 0 (0) n (%)
  TEAE: C-reactive protein increased: 1 (14.3) n (%)
  TEAE: Decreased appetite: 1 (14.3) n (%)
  TEAE: Diarrhoea: 3 (42.9) n (%)
  TEAE: Dysgeusia: 2 (28.6) n (%)
  TEAE: Fatigue: 3 (42.9) n (%)
  TEAE: Headache: 1 (14.3) n (%)
  TEAE: Hypertriglyceridaemia: 1 (14.3) n (%)
  TEAE: Hyperuricaemia: 2 (28.6) n (%)
  TEAE: Hypocalcaemia: 0 (0) n (%)
  TEAE: Hypokalaemia: 2 (28.6) n (%)
  TEAE: Insomnia: 1 (14.3) n (%)
  TEAE: Nasopharyngitis: 0 (0) n (%)
  TEAE: Nausea: 1 (14.3) n (%)
  TEAE: Neutropenia: 1 (14.3) n (%)
  TEAE: Neutrophil count decreased: 2 (28.6) n (%)
  TEAE: Platelet count decreased: 3 (42.9) n (%)
  TEAE: Pyrexia: 1 (14.3) n (%)
  TEAE: Thrombocytopenia: 2 (28.6) n (%)
  TEAE: Weight decreased: 1 (14.3) n (%)
  TEAE: White blood cell count decreased: 3 (42.9) n (%)
30 mg BIW cohort
  TEAEs that led to dose reduction or dose delay: four
  TEAEs that led to treatment discontinuation: two
30 mg BIW cohort, six patients assessed, Cycle 1
  Dose-limiting toxicities: no dose-limiting toxicitys
40 mg BIW (N = 7)
  Grade 3: Number of patients with at least one TEAE: 4 (57.1) n (%)
  Grade 3 TEAE: Abdominal pain: 1 (14.3) n (%)
  Grade 3 TEAE: Alanine aminotransferase increased: 1 (14.3) n (%)
  Grade 3 TEAE: Anaemia: 0 (0) n (%)
  Grade 3 TEAE: Blood creatine phosphokinase increased: 0 (0) n (%)
  Grade 3 TEAE: Enterocolitis: 1 (14.3) n (%)
  Grade 3 TEAE: Erythema multiforme: 1 (14.3) n (%)
  Grade 3 TEAE: Erythema nodosum: 1 (14.3) n (%)
  Grade 3 TEAE: Hyperglycaemia: 1 (14.3) n (%)
  Grade 3 TEAE: Hypertriglyceridaemia: 1 (14.3) n (%)
  Grade 3 TEAE: Lymphocyte count decreased: 0 (0) n (%)
  Grade 3 TEAE: Neutropenia: 0 (0) n (%)
  Grade 3 TEAE: Neutrophil count decreased: 0 (0) n (%)
  Grade 3 TEAE: Parkinsonism: 0 (0) n (%)
  Grade 3 TEAE: Pyrexia: 1 (14.3) n (%)
  Grade 3 TEAE: Rash generalized: 0 (0) n (%)
  Grade 3 TEAE: Thrombocytopenia: 2 (28.6) n (%)
  Grade 3 TEAE: White blood cell count decreased: 1 (14.3) n (%)
  Grade 4: Number of patients with at least one TEAE: 2 (28.6) n (%)
  Grade 4 TEAE: Abdominal pain: 0 (0) n (%)
  Grade 4 TEAE: Alanine aminotransferase increased: 0 (0) n (%)
  Grade 4 TEAE: Anaemia: 0 (0) n (%)
  Grade 4 TEAE: Blood creatine phosphokinase increased: 0 (0) n (%)
  Grade 4 TEAE: Enterocolitis: 0 (0) n (%)
  Grade 4 TEAE: Erythema multiforme: 0 (0) n (%)
  Grade 4 TEAE: Erythema nodosum: 0 (0) n (%)
  Grade 4 TEAE: Hyperglycaemia: 0 (0) n (%)
  Grade 4 TEAE: Hypertriglyceridaemia: 0 (0) n (%)
  Grade 4 TEAE: Lymphocyte count decreased: 0 (0) n (%)
  Grade 4 TEAE: Neutropenia: 2 (28.6) n (%)
  Grade 4 TEAE: Neutrophil count decreased: 0 (0) n (%)
  Grade 4 TEAE: Parkinsonism: 0 (0) n (%)
  Grade 4 TEAE: Pyrexia: 0 (0) n (%)
  Grade 4 TEAE: Rash generalized: 0 (0) n (%)
  Grade 4 TEAE: Thrombocytopenia: 0 (0) n (%)
  Grade 4 TEAE: White blood cell count decreased: 0 (0) n (%)
  Number of patients with at least one related TEAE: 7 (100) n (%)
  TEAE: Abdominal pain: 1 (14.3) n (%)
  TEAE: Anaemia: 0 (0) n (%)
  TEAE: Back pain: 2 (28.6) n (%)
  TEAE: C-reactive protein increased: 1 (14.3) n (%)
  TEAE: Decreased appetite: 2 (28.6) n (%)
  TEAE: Diarrhoea: 1 (14.3) n (%)
  TEAE: Dysgeusia: 1 (14.3) n (%)
  TEAE: Fatigue: 1 (14.3) n (%)
  TEAE: Headache: 1 (14.3) n (%)
  TEAE: Hypertriglyceridaemia: 1 (14.3) n (%)
  TEAE: Hyperuricaemia: 0 (0) n (%)
  TEAE: Hypocalcaemia: 3 (42.9) n (%)
  TEAE: Hypokalaemia: 1 (14.3) n (%)
  TEAE: Insomnia: 1 (14.3) n (%)
  TEAE: Nasopharyngitis: 2 (28.6) n (%)
  TEAE: Nausea: 2 (28.6) n (%)
  TEAE: Neutropenia: 2 (28.6) n (%)
  TEAE: Neutrophil count decreased: 0 (0) n (%)
  TEAE: Platelet count decreased: 3 (42.9) n (%)
  TEAE: Pyrexia: 2 (28.6) n (%)
  TEAE: Thrombocytopenia: 4 (57.1) n (%)
  TEAE: Weight decreased: 2 (28.6) n (%)
  TEAE: White blood cell count decreased: 1 (14.3) n (%)
40 mg BIW cohort
  Incidence of thrombocytopenia: 57.1%
  TEAEs that led to dose reduction or dose delay: four
  TEAEs that led to treatment discontinuation: four
Total (N = 14)
  Grade 3: Number of patients with at least one TEAE: 9 (64.3) n (%)
  Grade 3 TEAE: Abdominal pain: 1 (7.1) n (%)
  Grade 3 TEAE: Alanine aminotransferase increased: 1 (7.1) n (%)
  Grade 3 TEAE: Anaemia: 1 (7.1) n (%)
  Grade 3 TEAE: Blood creatine phosphokinase increased: 1 (7.1) n (%)
  Grade 3 TEAE: Enterocolitis: 1 (7.1) n (%)
  Grade 3 TEAE: Erythema multiforme: 1 (7.1) n (%)
  Grade 3 TEAE: Erythema nodosum: 1 (7.1) n (%)
  Grade 3 TEAE: Hyperglycaemia: 1 (7.1) n (%)
  Grade 3 TEAE: Hypertriglyceridaemia: 1 (7.1) n (%)
  Grade 3 TEAE: Lymphocyte count decreased: 1 (7.1) n (%)
  Grade 3 TEAE: Neutropenia: 1 (7.1) n (%)
  Grade 3 TEAE: Neutrophil count decreased: 2 (14.3) n (%)
  Grade 3 TEAE: Parkinsonism: 1 (7.1) n (%)
  Grade 3 TEAE: Pyrexia: 1 (7.1) n (%)
  Grade 3 TEAE: Rash generalized: 1 (7.1) n (%)
  Grade 3 TEAE: Thrombocytopenia: 2 (14.3) n (%)
  Grade 3 TEAE: White blood cell count decreased: 2 (14.3) n (%)
  Grade 4: Number of patients with at least one TEAE: 2 (14.3) n (%)
  Grade 4 TEAE: Abdominal pain: 0 (0) n (%)
  Grade 4 TEAE: Alanine aminotransferase increased: 0 (0) n (%)
  Grade 4 TEAE: Anaemia: 0 (0) n (%)
  Grade 4 TEAE: Blood creatine phosphokinase increased: 0 (0) n (%)
  Grade 4 TEAE: Enterocolitis: 0 (0) n (%)
  Grade 4 TEAE: Erythema multiforme: 0 (0) n (%)
  Grade 4 TEAE: Erythema nodosum: 0 (0) n (%)
  Grade 4 TEAE: Hyperglycaemia: 0 (0) n (%)
  Grade 4 TEAE: Hypertriglyceridaemia: 0 (0) n (%)
  Grade 4 TEAE: Lymphocyte count decreased: 0 (0) n (%)
  Grade 4 TEAE: Neutropenia: 2 (14.3) n (%)
  Grade 4 TEAE: Neutrophil count decreased: 0 (0) n (%)
  Grade 4 TEAE: Parkinsonism: 0 (0) n (%)
  Grade 4 TEAE: Pyrexia: 0 (0) n (%)
  Grade 4 TEAE: Rash generalized: 0 (0) n (%)
  Grade 4 TEAE: Thrombocytopenia: 0 (0) n (%)
  Grade 4 TEAE: White blood cell count decreased: 0 (0) n (%)
  Number of patients with at least one related TEAE: 13 (92.9) n (%)
  TEAE: Abdominal pain: 2 (14.3) n (%)
  TEAE: Anaemia: 5 (35.7) n (%)
  TEAE: Back pain: 2 (14.3) n (%)
  TEAE: C-reactive protein increased: 2 (14.3) n (%)
  TEAE: Decreased appetite: 3 (21.4) n (%)
  TEAE: Diarrhoea: 4 (28.6) n (%)
  TEAE: Dysgeusia: 3 (21.4) n (%)
  TEAE: Fatigue: 4 (28.6) n (%)
  TEAE: Headache: 2 (14.3) n (%)
  TEAE: Hypertriglyceridaemia: 2 (14.3) n (%)
  TEAE: Hyperuricaemia: 2 (14.3) n (%)
  TEAE: Hypocalcaemia: 3 (21.4) n (%)
  TEAE: Hypokalaemia: 3 (21.4) n (%)
  TEAE: Insomnia: 2 (14.3) n (%)
  TEAE: Nasopharyngitis: 2 (14.3) n (%)
  TEAE: Nausea: 3 (21.4) n (%)
  TEAE: Neutropenia: 3 (21.4) n (%)
  TEAE: Neutrophil count decreased: 2 (14.3) n (%)
  TEAE: Platelet count decreased: 6 (42.9) n (%)
  TEAE: Pyrexia: 3 (21.4) n (%)
  TEAE: Thrombocytopenia: 6 (42.9) n (%)
  TEAE: Weight decreased: 3 (21.4) n (%)
  TEAE: White blood cell count decreased: 4 (28.6) n (%)
All 14 patients
  Neutrophil count decreased leading to dose reduction or dose delay: 14.3%
  Patients with at least one TEAE: 92.9%
  Platelet count decreased leading to dose reduction or dose delay: 28.6%
  TEAEs that led to dose reduction or dose delay: 57.1%
  TEAEs that led to treatment discontinuation: 42.9%
oral
  Recommended phase II dose (RP2D): 40 mg BIW
oral, 4-week cycles
  Maximum tolerated dose (MTD): 40 mg BIW
